Measurements: ChEMBL document CHEMBL1932987, “Straightforward palladium-mediated synthesis and biological evaluation of benzo[j]phenanthridine-7,12-diones as anti-tuberculosis agents” (Eur J Med Chem, 2012)
≈ marks a conversion by molar mass, not a printed value.

Test system: Mycobacterium tuberculosis
Assay: Antimycobacterial activity against multi-drug resistant Mycobacterium tuberculosis LAM-1 after 1 to 6 days by BACTEC 460-TB assay
Type: functional
In short: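 Drug-resistant clinical LAM-1 isolate of M.tb. (resistant to isoniazid, rifampicin, rifabutin, prothionamid) tested in the BACTEC 460-TB radiometric system. Growth index read over time and compared with an untreated control and with a 100-fold diluted inoculum to derive MIC99. Isoniazid run in parallel to confirm resistance.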

## Cc1ccc2c3c(cnc2c1)C(=O)c1ccccc1C3=O
  MIC99: 0.71 µM (≈ 0.194 µg/mL)
